{"data": "Measured values from different studies", "target": "Serine/threonine-protein kinase 3 (STK3, Homo sapiens, UniProt Q13188)", "Residues used in one study (Q13188 1-491)": "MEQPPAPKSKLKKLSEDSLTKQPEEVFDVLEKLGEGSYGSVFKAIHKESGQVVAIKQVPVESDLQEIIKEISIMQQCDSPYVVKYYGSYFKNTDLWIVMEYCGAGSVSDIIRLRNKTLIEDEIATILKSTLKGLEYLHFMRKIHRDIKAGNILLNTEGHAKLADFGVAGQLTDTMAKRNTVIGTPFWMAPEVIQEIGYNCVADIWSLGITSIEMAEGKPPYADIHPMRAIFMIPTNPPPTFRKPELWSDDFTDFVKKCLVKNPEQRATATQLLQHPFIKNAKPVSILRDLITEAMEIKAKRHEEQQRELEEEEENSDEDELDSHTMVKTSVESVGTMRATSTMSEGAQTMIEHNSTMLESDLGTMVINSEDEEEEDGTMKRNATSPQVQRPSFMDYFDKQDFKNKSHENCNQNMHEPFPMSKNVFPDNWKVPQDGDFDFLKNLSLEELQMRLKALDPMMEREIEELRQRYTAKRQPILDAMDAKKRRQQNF", "note": "Protocols differ between the studies behind these lines."}
{"SMILES": "CO[C@@H]1[C@H](N(C)C(=O)c2ccccc2)C[C@H]2O[C@]1(C)n1c3ccccc3c3c4c(c5c6ccccc6n2c5c31)C(=O)NC4", "assay": "enzyme activity, inhibitor", "setting": "1 µM", "quantity": "inhibition", "value": "100%"}
{"SMILES": "COc1ccc2oc(-c3ccc4nc(N)oc4c3)c/c(=N\\c3ccccc3NC(=O)CCN)c2c1", "assay": "binding", "setting": "1 µM", "quantity": "remaining binding", "value": "79%"}
{"SMILES": "Cc1ccc(NC(=O)c2ccnc(C(F)(F)F)c2)cc1-c1cc(OCCO)nc(N2CCOCC2)c1", "assay": "binding", "setting": "1 µM", "quantity": "remaining binding", "value": "79%"}
{"SMILES": "C#Cc1cc(-c2cc(Nc3nc(N[C@@H](C)c4ccc(F)cn4)ncc3Cl)n[nH]2)ccc1C=O", "assay": "enzyme activity, inhibitor", "setting": "0.2 µM", "quantity": "inhibition", "value": "29.9%"}
{"SMILES": "Cc1cc(O)c(-c2ccc([C@@H](C)CN(C)C)cc2)c2c1[nH]c(=O)c1sccc12", "assay": "enzyme activity, inhibitor", "setting": "0.1 µM", "quantity": "inhibition", "value": "9.39%"}
{"SMILES": "CN1CCN(C(=O)c2ccc(NC(=O)Nc3ccc(N(C)c4ccnc(Nc5ccc(CS(C)(=O)=O)cc5)n4)cc3)cc2)CC1", "assay": "binding", "setting": "1 µM", "quantity": "remaining binding", "value": "16%"}
{"SMILES": "CCCCC(=O)Nc1ccc(-c2ccc3ncn(CCC)c(=O)c3c2)cn1", "assay": "binding, competition with immobilised ligand", "setting": "0.5 µM", "quantity": "remaining binding", "value": "73%"}
{"SMILES": "CC#CC(=O)N1CCC[C@H]1c1nc(-c2ccc(C(=O)Nc3ccccn3)cc2)c2c(N)nccn12", "assay": "enzyme activity, inhibitor", "setting": "1 µM", "quantity": "inhibition", "value": "19%"}
{"SMILES": "CC(C)S(=O)(=O)c1ccc2nccc(Nc3ccc4sc(C5CCCC5)nc4c3)c2c1", "assay": "enzyme activity, inhibitor", "setting": "1 µM", "quantity": "activity vs control", "value": "103%"}
